Measured values as given in ChEMBL document CHEMBL4513216, “Probing the Open Global Health Chemical Diversity Library for Multistage-Active Starting Points for Next-Generation Antimalarials” (ACS Infect Dis, 2020).

assay: Toxicity liver stage against HepG2, at 10uM; format: cell-based; set-up: test concentration 10 uM, cell line HepG2-A16-CD81EGFP; settings: human, HepG2-A16-CD81EGFP cells; read-out: INHIBITION
How it was run: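 Uninfected HepG2-A16-CD81EGFP cells, 3 × 10^3 per well, 1536-well, plated on prespotted compound at 10 μM final, parasite-free screening media added to match infected plates; puromycin 10 μM positive, DMSO 0.5% negative; run in parallel with 48 h PbLuc assay at 37 °C, 5% CO2; viability by CellTiter-Glo luminescence, normalized to controls.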

Row | Structure (SMILES) | cytotoxicity at 10 µM [%]
1 | COc1cc(-c2nc(N)n[nH]2)cc(OC)c1OC | -10.2
2 | Cn1ccc(C(=O)NCCOc2ccc(C(C)(C)C)cc2)cc1=O | 9.71
3 | COCCOc1ccnc(-c2noc([C@@H]3CCCN3C(C)C)n2)c1 | -12.7
4 | Cc1ccc(S(=O)(=O)NC[C@H]2OC[C@@H](NCc3ccccc3)[C@@H]2O)cc1 | -1.73
5 | COc1ccc(CN2CC[C@@]3(C2)[C@H](O)CN(C)S3(=O)=O)cc1F | -7.86
6 | Cc1cc(NC(=O)C(C#N)Cc2cnn(C)c2C)no1 (stereo unspecified) | 4.58
7 | CC(=O)c1sc2nc3c(c(C(F)(F)F)c2c1N)CN(C(C)=O)CC3 | -26
8 | CCOCCNS(=O)(=O)c1ccc2c3c1CCCN3C(=O)CO2 | 7.9
9 | CCCN(CCC)c1ncc(S(=O)(=O)c2ccc(C)cc2)c(N)n1 | 3.19
10 | COCCCN1CC2(CCCCN2C(=O)c2ccsc2)CC1=O (stereo unspecified) | 5.03
11 | COCCNS(=O)(=O)c1cccc(CSC)c1 | 11.9
12 | CN(C)CC1(O)CCN(C(=O)Cc2ccc3c(c2)CCCC3)C1 (stereo unspecified) | -7.75
13 | Cc1cc(C(=O)N2CCCC(c3cc(=O)nc4n3CCC4)C2)on1 (stereo unspecified) | -1.28
14 | Cc1cc(NC2CC3(CCN(Cc4cscn4)C3)C2)ncn1 (stereo unspecified) | -2.13
15 | CCn1ncc(CN2CCC(c3ncc(Cl)cc3S(C)(=O)=O)CC2)c1C | 3.5
16 | Cc1cncc(C2CCN(Cc3ccsc3)CC2)n1 | 4.86
17 | Cc1cc(C(F)(F)F)nc(C2CCCN2S(C)(=O)=O)n1 (stereo unspecified) | 2.68
18 | CC(C)(C)OC(=O)N1CCN(c2cccnc2)CC1C(=O)O (stereo unspecified) | -13.7
19 | Cc1cc(CN(C)Cc2ccccc2N2CCCCC2)n[nH]1 | -2.98
20 | Cc1cc(C)n(CCNC(=O)c2cc(C3CC3)n[nH]2)n1 | 7.39
21 | CS(=O)(=O)c1cn[nH]c1C1CCCN(C(=O)CN2CCOCC2)C1 (stereo unspecified) | -22.8
22 | CC(=O)N1CCCC(c2ccc(N3CCN(C)CC3)cn2)C1 (stereo unspecified) | -28.9
23 | OCCN1CCCC(c2nccnc2Oc2ccc(F)cc2)C1 (stereo unspecified) | 25.6

Row | Structure (SMILES) | cytotoxicity at 10 µM [%]
24 | CCCn1ccnc1CN1CCN(C2CCOCC2)CC(C(N)=O)C1 (stereo unspecified) | -24.4
25 | Cc1nc(Nc2ccccn2)cc(C2CCCN2C2CCOCC2)n1 (stereo unspecified) | -18.1
26 | CN1CCCC[C@@H]2[C@H]1[C@@H](c1ccccc1)CCN2C(=O)c1ccccn1 | -14.7
27 | Cn1nc(C2CCCN(Cc3ccc(F)cc3F)C2)c2nccnc21 (stereo unspecified) | -8.46
28 | Cc1nccn1CC1CCCN(C(=O)c2cnn(C)c2)C1 (stereo unspecified) | -6.44
29 | O=C(c1ccncc1)N1Cc2ccccc2OC2(CCOCC2)C1 | -1.03
30 | N#CCCSc1nnc(Cc2ccccc2F)o1 | -11.7
31 | CC(C)(C)c1ncc(C(=O)NCc2ccccc2CN2CCCC2)s1 | -8.98
32 | Cc1nnc2n1CCN(C(=O)C1CCC(n3cccc3)CC1)C2 (stereo unspecified) | -1.05
33 | CCc1ocnc1C(=O)N1CCN(c2nncc3ccccc23)CC1 | 6.61
34 | CN(C)C(=O)Cc1ccccc1NCc1nc(Cc2ccccc2)no1 | 1.9
35 | Cc1nonc1NC(=O)CCn1cc(Br)ccc1=O | 0.297
36 | CS(=O)(=O)CCNC(=O)NCCc1cc2ccccc2o1 | 2.8
37 | CCc1ccc(C(=O)NC2CCCN(c3ccn(C)n3)C2=O)o1 (stereo unspecified) | -2.43
38 | Cc1csc(CNC(=O)N(C)Cc2ccc([S+](C)[O-])cc2)n1 (stereo unspecified) | 4.53
39 | COc1ccc(C(C)NS(=O)(=O)c2ccc3c(c2)CCC(=O)N3)cc1F (stereo unspecified) | -49.7
40 | CC1CCN(C(=O)c2sccc2-n2cnnn2)CC1 | 9.33
41 | Cc1cnn(Cc2ccc(NC(=O)N3CCCC3)cc2)c1 | 1.18
42 | Cc1cc(C2CCCN(C(=O)c3ccc(OCC4CC4)nc3)C2)n[nH]1 (stereo unspecified) | -12.9
43 | O=C(NCc1ccc(CN2CCCC2)cc1)NCc1ccon1 | -0.145
44 | CCN(CC)CCSc1ncnc2[nH]ncc12 | -4.44
45 | CC(C)COc1cncc(NCC(O)c2ccco2)n1 (stereo unspecified) | -2.85
46 | CC(C)C(=O)N1CCCC1C(=O)Nc1cc(C(F)(F)F)ccc1F (stereo unspecified) | -0.359

Row | Structure (SMILES) | cytotoxicity at 10 µM [%]
47 | CC(C)(C)OC(=O)N1CCC[C@H](NCC2CCOCC2)C1 | -0.678
48 | NS(=O)(=O)CC1CCN(c2ncccc2C(F)(F)F)CC1 | -3.16
49 | O=C(NC1CCCN(c2ccc(OC(F)F)cc2)C1)c1cc[nH]n1 (stereo unspecified) | 3.65
50 | CN1CCN(S(C)(=O)=O)c2cc(F)ccc21 | -1.15
51 | O=S(=O)(N1CCCCCC1)N1CCc2sccc2C1 | -5.6
52 | N#Cc1nccnc1N1CCC(COCc2ccccc2)C1 (stereo unspecified) | 7.78
53 | Cc1ccccc1C1(CN)CCOCC1 | 7.93
54 | Cc1cnn(CC2CCCCN2C(=O)c2sccc2C#N)c1 (stereo unspecified) | 0.185
55 | NC(=O)NC(CC(=O)NCCc1cccc(F)c1)c1ccccc1 (stereo unspecified) | -0.862
56 | CCc1nsc(N2CCCN(C(=O)c3ccsc3)CC2)n1 | 5.73
57 | CC(C)(C)c1nc(CNC2CCN(S(C)(=O)=O)CC2)cs1 | -2.34
58 | CC(CNC(=O)c1cn(-c2ccccc2)nn1)Cn1cccn1 (stereo unspecified) | -41.6
59 | CC1CN(Cc2nnsc2Cl)CCN1c1nccs1 (stereo unspecified) | -39.3
60 | O=C(CCCNC(=O)Nc1ccc(F)cc1)Nc1cn[nH]c1 | 9.37
61 | Cc1ccc(S(=O)(=O)NC(=O)c2cc(S(C)(=O)=O)ccc2C)s1 | 14.1
62 | CN1CCOC(C(=O)N2CCC3(CCCCC3)C2)C1 (stereo unspecified) | 5.41
63 | COc1ccc(Cc2nnc3n2N=C(C(C)(C)C)CS3)cc1 | 10.7
64 | COC(=O)c1ccc(C(=O)NS(=O)(=O)c2cncc(Br)c2)cc1 | 9.95
65 | CC(C)C(NC(=O)NCC1(CO)CC1)c1nnc2n1CCC2 (stereo unspecified) | -6.11
66 | CCS(=O)(=O)N1Cc2nccn2CC(Cn2cncn2)C1 (stereo unspecified) | 7.21
67 | CN(C)CCNCC1COCc2c(-c3ccnn3C)nnn2C1 (stereo unspecified) | -99.9
68 | O=C(CC1CC1)N1Cc2nccn2CC(CN2CCCC2)C1 (stereo unspecified) | -67.7
69 | Cc1nc2c(c(NC3CC3)n1)CCN(C(=O)C(C)(C)O)CC2 | 4.24

Row | Structure (SMILES) | cytotoxicity at 10 µM [%]
70 | C[C@@H](CO)Nc1cc(-c2cn[nH]c2)ncn1 | -10.6
71 | Cc1ncc(-c2ccnc(N3CCC[C@@H]3CO)n2)c(-c2cccnc2)n1 | -8.49
72 | Cc1nc(CN(C)C(=O)C2CCC(=O)N(CCN(C)C)C2)cs1 (stereo unspecified) | 8.08
73 | CCN1CCCC1Cn1ccc2ccc(C(=O)OC)cc2c1=O (stereo unspecified) | -7.86
74 | Cc1c[nH]c(CN(C)C(=O)CCn2cnc3ccccc32)n1 | 9.67
75 | CN(Cc1cccc(CCN)c1)Cc1cccc2ncccc12 | 7.82
76 | c1cnc2c(-c3nccn3C[C@@H]3CCCN4CCCC[C@H]34)cccc2c1 | 1.83
77 | Cc1cc(C)c(C(=O)NC2CCCc3nc(N(C)C)ncc32)cc1C (stereo unspecified) | -1.25
78 | COCCC(=O)N[C@H]1CN(c2nc(C)c3c(n2)CCCC3)C[C@@H]1C1CC1 | -12.8
79 | CC(C)N1CC2(CCC1=O)CCN(c1ccnc3ccccc13)CC2 | 3.2
80 | Cc1cc(-c2ccccc2Cl)nc(N)n1 | -0.268
81 | CN(Cc1csc(-c2cccs2)n1)C(=O)CCn1ccc(=O)[nH]c1=O | 4.71
82 | CN(CCc1ccccn1)[C@@H]1CCN(c2cccc(C#N)n2)C[C@H]1O | -13.9
83 | Cc1ccccc1C1CCCN(C(=O)c2c[nH]c(=O)c(Cl)c2)C1 (stereo unspecified) | -59.8
84 | CN(Cc1noc2c1CCCC2)C(=O)Cn1cnc2ccccc2c1=O | -52.4
85 | CCC(=O)Nc1cccc(OCC(=O)N(C)Cc2ccon2)c1 | 5.37
86 | CC(CCc1ccccc1)NC(=O)CN1CCOCC1 (stereo unspecified) | 4.17
87 | CSc1ccc2cc(CN(C)CCc3cn[nH]c3)c(=O)[nH]c2c1 | -7.23
88 | NC(=O)c1csc(N2C[C@@H](CN3CCOCC3)[C@@H](CO)C2)n1 | 2.97
89 | Cc1cc(C)n(CC(=O)N2CCCCC2CCN(C)C)c(=O)n1 (stereo unspecified) | -14.7
90 | CC(C)(C)c1nc(CN2CCN(C(=O)c3cnccn3)CC2)cs1 | -5.92
91 | Cc1c(F)cc(C(=O)O)cc1S(=O)(=O)Nc1ccccc1 | -4.54
92 | O=C(c1cccnc1O)N1CCN(CCc2cccs2)CC1 | -8.86

Row | Structure (SMILES) | cytotoxicity at 10 µM [%]
93 | Cc1cc(CN2CCCCC2Cn2cncn2)no1 (stereo unspecified) | -8.89
94 | CCCn1nc2c(cc1=O)CN(Cc1nc(-c3ccco3)no1)CC2 | -7.69
95 | CC(O)CN1CCN(C(=O)Cc2ccccc2Cl)CC1 (stereo unspecified) | -9.6
96 | CC(=O)N1CCCN(C(=O)NCc2cc[nH]n2)CC1 | -6.44
97 | CC(C)(C)c1cn2nc(N3CCOC(Cn4cncn4)C3)sc2n1 (stereo unspecified) | -2.63
98 | COc1ccc(CN2C[C@@H]3COC[C@]3(CN(C)C)C2)cc1 | -1.75
99 | O=C([C@H]1CC[C@@H]2[C@@H](CCN2C2CCCCC2)O1)N1CCOCC1 | 7.19
100 | O=S(=O)(C1CC1)N1CCC2(CC1)CN(Cc1ccccn1)CCO2 | -0.358
101 | Cn1ccnc1C(=O)NC[C@@H]1OC[C@H]2CN(CC3CC3)CC[C@H]21 | -115
102 | O=C(NC[C@]12COC[C@H]1CN(Cc1cccs1)C2)c1ccsc1 | -0.629
103 | Cc1cccc(CN2CCC3(CC2)CC(c2cccnc2)C(=O)N3C)n1 (stereo unspecified) | 7.53
104 | CS(=O)(=O)c1cncnc1C1CCCNC1 (stereo unspecified) | -8.33
105 | COc1cc(N2C[C@H]3CCC[C@@H](CN(C)C4CC4)[C@H]3C2)ncn1 | -73
106 | COCCN1CCOCC2(CCCN(Cc3ccc(C)o3)C2)C1 (stereo unspecified) | -5.58
107 | CNC(=O)[C@H]1C[C@@H]2CN(C(=O)c3ccncc3)C[C@@H]2N1S(C)(=O)=O | -5.98
108 | Cn1cccc1C(=O)NCc1cnc2n1CCN(CC1CCOCC1)C2 | -105
109 | Cc1cccc(CN2CCC3(CCN(c4ccccn4)C3)C2=O)c1 (stereo unspecified) | 9.3
110 | CN(C)CCO[C@@H]1CC[C@H]2[C@H]1OCCN2C(=O)c1ccnnc1 | -2.1
111 | CC(C)CC(=O)N1CC[C@@H]2[C@H](CC1)N(Cc1cccnc1)CCS2(=O)=O | 0.238
